In ChEMBL document CHEMBL1123779, “Modifications of primaquine as antimalarials. 4. 5-Alkoxy derivatives of primaquine” (J Med Chem, 1987):

Tests used:
Mus musculus [1] = experiment: Suppressive blood schizonticidal antimalarial activity evaluated in the trophozoite-induced Plasmodium berghei infection in mice (Mus musculus) at a dose 80 mg/kg given as no. of cures; assay type: functional
Procedure, shortened: (§1)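 Run at the Rane Laboratory with blood-induced P. berghei infections in mice, five animals per group. A cure is a mouse surviving to 60 days postinfection. Deaths before day 6 are recorded separately as toxic deaths. Activity is scored from the increase in mean survival time over untreated controls, and counts as active when treated MST is more than twice control MST.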

Plasmodium berghei [2] = experiment: Blood schizonticidal activity in trophozoite-induced Plasmodium berghei infected mice (Mus musculus) at 40 mg/kg; numbers cured; assay type: functional; procedure, shortened: as §1
Plasmodium cynomolgi [3] = experiment: Cures in Plasmodium cynomolgi infected Rhesus monkeys (Macaca mulatta) on 3.16 mg/kg/day after 7 days; cured 2 of 2; assay type: functional
Mus musculus [4] = experiment: Suppressive blood schizonticidal antimalarial activity evaluated in the trophozoite-induced Plasmodium berghei infection in mice (Mus musculus) at a dose 640 mg/kg given as no. of cures; assay type: functional; procedure, shortened: as §1
Mus musculus [5] = experiment: Suppressive blood schizonticidal antimalarial activity evaluated in the trophozoite-induced Plasmodium berghei infection in mice (Mus musculus) at a dose 10 mg/kg; assay type: functional
Procedure, shortened: (§2)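 Run at the Rane Laboratory in mice infected with blood-induced P. berghei, five animals per group. Activity is the increase in mean survival time over untreated infected controls. A compound counts as active when treated-group MST is more than twice the control MST. Cures are mice surviving at 60 days postinfection.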

Mus musculus [6] = experiment: Suppressive blood schizonticidal antimalarial activity evaluated in the trophozoite-induced Plasmodium berghei infection in mice (Mus musculus) at a dose 160 mg/kg given as no. of cures; assay type: functional; procedure, shortened: as §1
Plasmodium cynomolgi [7] = experiment: Cures in Plasmodium cynomolgi infected Rhesus monkeys (Macaca mulatta) on 1 mg/kg/day after 7 days; cured 0 of 1; assay type: functional
Mus musculus [8] = experiment: Suppressive blood schizonticidal antimalarial activity evaluated in the trophozoite-induced Plasmodium berghei infection in mice (Mus musculus) at a dose 320 mg/kg given as number of cures; assay type: functional; procedure, shortened: as §1
Plasmodium berghei [9] = experiment: Blood schizonticidal antimalarial activity in the trophozoite-induced Plasmodium berghei infection in mice (Mus musculus) at 20 mg/kg; assay type: functional; set-up: unit not given beside the values; procedure, shortened: as §2
Plasmodium cynomolgi [10] = experiment: Cures in Plasmodium cynomolgi infected Rhesus monkeys (Macaca mulatta) on 10.0 mg/kg/day after 7 days; cured 1 of 1; assay type: functional
Mus musculus [11] = experiment: Suppressive blood schizonticidal antimalarial activity evaluated in the trophozoite-induced Plasmodium berghei infection in mice (Mus musculus) at a dose 160 mg/kg given as no. of toxic deaths; assay type: functional
Procedure, shortened: (§3)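 Rane Laboratory mouse test with blood-induced P. berghei infection, five mice per group. Toxic deaths are deaths occurring before the 6th day postinfection.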

Mus musculus [12] = experiment: Suppressive blood schizonticidal antimalarial activity evaluated in the trophozoite-induced Plasmodium berghei infection in mice (Mus musculus) at a dose 80 mg/kg given as no. of toxic deaths; assay type: functional; procedure, shortened: as §3
Plasmodium cynomolgi [13] = experiment: Cures in Plasmodium cynomolgi infected Rhesus monkeys (Macaca mulatta) on 0.1 mg/kg/day after 7 days (x7); cured 0 of 2; assay type: functional
Mus musculus [14] = experiment: Suppressive blood schizonticidal antimalarial activity evaluated in the trophozoite-induced Plasmodium berghei infection in mice (Mus musculus) at a dose 40 mg/kg; assay type: functional; set-up: unit not given beside the values; procedure, shortened: as §2
Plasmodium berghei [15] = experiment: Suppressive blood schizonticidal antimalarial activity evaluated in the trophozoite-induced Plasmodium berghei infection in mice (Mus musculus) at a dose 640 mg/kg given as number of toxic deaths; assay type: toxicity, organism-based; set-up: dose 640 mg/kg; conditions: in vivo; procedure, shortened: as §3
Plasmodium cynomolgi [16] = experiment: Cures in Plasmodium cynomolgi infected Rhesus monkeys (Macaca mulatta) on 0.316 mg/kg/day after 7 days; cured 0 of 2; assay type: functional
Plasmodium cynomolgi [17] = experiment: Radical curative antimalarial activity against Plasmodium cynomolgi in Rhesus monkeys (Macaca mulatta) at 1 mg/kg/day over 7 days; cured 1 of 2; assay type: functional
Mus musculus [18] = experiment: Suppressive blood schizonticidal antimalarial activity evaluated in the trophozoite-induced Plasmodium berghei infection in mice (Mus musculus) at a dose 320 mg/kg given as no. of toxic deaths; assay type: functional; procedure, shortened: as §3
Mus musculus [19] = experiment: Suppressive blood schizonticidal antimalarial activity evaluated in the trophozoite-induced Plasmodium berghei infection in mice (Mus musculus) at a dose 2.5 mg/kg; assay type: functional; procedure, shortened: as §2
Plasmodium cynomolgi [20] = experiment: Cures in Plasmodium cynomolgi infected Rhesus monkeys (Macaca mulatta) on 10.0 mg/kg/day after 7 days; assay type: functional, organism-based
Plasmodium cynomolgi [21] = experiment: Radical curative antimalarial activity against Plasmodium cynomolgi in Rhesus monkeys (Macaca mulatta) at 1 mg/kg/day over 7 days; cured 4 of 4; assay type: functional
Plasmodium cynomolgi [22] = experiment: Cures in Plasmodium cynomolgi infected Rhesus monkeys (Macaca mulatta) on 0.316 mg/kg/day after 7 days; cures 2 of 2; assay type: functional
Mus musculus [23] = experiment: Suppressive blood schizonticidal antimalarial activity evaluated in the trophozoite-induced Plasmodium berghei infection in mice (Mus musculus) at a dose 20 mg/kg given as no. of cures; assay type: functional; procedure, shortened: as §1
Mus musculus [24] = experiment: Suppressive blood schizonticidal antimalarial activity evaluated in the trophozoite-induced Plasmodium berghei infection in mice (Mus musculus) at a dose 10 mg/kg given as no. of cures; assay type: functional; procedure, shortened: as §1
Mus musculus [25] = experiment: Suppressive blood schizonticidal antimalarial activity evaluated in the trophozoite-induced Plasmodium berghei infection in mice (Mus musculus) at a dose 5 mg/kg given as no. of cures; assay type: functional; procedure, shortened: as §1
Plasmodium cynomolgi [26] = experiment: Cures in Plasmodium cynomolgi infected Rhesus monkeys (Macaca mulatta) on 3.16 mg/kg/day after 7 days; cured 0 of 1; assay type: functional
Plasmodium cynomolgi [27] = experiment: Cures in Plasmodium cynomolgi infected Rhesus monkeys (Macaca mulatta) on 1 mg/kg/day after 7 days; cured 2 of 2; assay type: functional
Mus musculus [28] = experiment: Suppressive blood schizonticidal antimalarial activity evaluated in the trophozoite-induced Plasmodium berghei infection in mice (Mus musculus) at a dose 40 mg/kg given as number of toxic deaths; assay type: ADME, organism-based; set-up: dose 40 mg/kg; conditions: in vivo; procedure, shortened: as §3
Plasmodium cynomolgi [29] = experiment: Radical curative antimalarial activity against Plasmodium cynomolgi in Rhesus monkeys (Macaca mulatta) at 0.316 mg/kg/day over 7 days; cured 3 of 5; assay type: functional
Plasmodium cynomolgi [30] = experiment: Cures in Plasmodium cynomolgi infected Rhesus monkeys (Macaca mulatta) on 0.1 mg/kg/day after 7 days; cured 1 of 3; assay type: functional
Mus musculus [31] = experiment: Suppressive blood schizonticidal antimalarial activity evaluated in the trophozoite-induced Plasmodium berghei infection in mice (Mus musculus) at a dose 2.5 mg/kg given as number of cures; assay type: functional; procedure, shortened: as §1
Mus musculus [32] = experiment: Suppressive blood schizonticidal antimalarial activity evaluated in the trophozoite-induced Plasmodium berghei infection in mice (Mus musculus) at a dose 20 mg/kg given as number of toxic deaths; assay type: ADME, organism-based; set-up: dose 20 mg/kg; conditions: in vivo; procedure, shortened: as §3
Plasmodium cynomolgi [33] = experiment: Cures in Plasmodium cynomolgi infected Rhesus monkeys (Macaca mulatta) on 0.25 mg/kg/day dose; assay type: functional
Plasmodium cynomolgi [34] = experiment: Cures in Plasmodium cynomolgi infected Rhesus monkeys (Macaca mulatta) on 0.5 mg/kg/day; assay type: functional
Plasmodium cynomolgi [35] = experiment: Cures in Plasmodium cynomolgi infected Rhesus monkeys (Macaca mulatta) on 0.125 mg/kg/day dose; assay type: functional
Mus musculus [36] = experiment: Suppressive blood schizonticidal antimalarial activity evaluated in the trophozoite-induced Plasmodium berghei infection in mice (Mus musculus) at a dose 80 mg/kg; assay type: functional; set-up: unit not given beside the values; procedure, shortened: as §2
Plasmodium cynomolgi [37] = experiment: Cures in Plasmodium cynomolgi infected Rhesus monkeys (Macaca mulatta) on 1 mg/kg/day after 7 days; cured 3 of 4; assay type: functional
Mus musculus [38] = experiment: Suppressive blood schizonticidal antimalarial activity evaluated in the trophozoite-induced Plasmodium berghei infection in mice (Mus musculus) at a dose 160 mg/kg; assay type: functional; procedure, shortened: as §2

CCCCCCCCCCCOc1c(OC)cc(NC(C)CCCN)c2nccc(C)c12 (centres undefined)
Cures (Mus musculus [1]): 2 | Cures (Plasmodium berghei [2]): 1 | Cures/no. of animals (Plasmodium cynomolgi [3]): 2 | Cures (Mus musculus [4]): 5 | Delta MST (Mus musculus [5]): 3.7 | Cures (Mus musculus [6]): 5 | Cures/no. of animals (Plasmodium cynomolgi [7]): 0 | Cures (Mus musculus [8]): 5 | Delta MST (Plasmodium berghei [9]): 1 | Cures/no. of animals (Plasmodium cynomolgi [10]): 1

COc1cc(NC(C)CCCN)c2ncc(C)cc2c1 (centres undefined)
Toxic deaths (Mus musculus [11]): 2 | Toxic deaths (Mus musculus [12]): 1 | Cures/no. of animals (Plasmodium cynomolgi [13]): 0 | Delta MST (Mus musculus [14]): 7.5 | Toxic deaths (Plasmodium berghei [15]): 5 | Cures/no. of animals (Plasmodium cynomolgi [16]): 0 | Cures/no. of animals (Plasmodium cynomolgi [17]): 2 | Toxic deaths (Mus musculus [18]): 5 | Delta MST (Plasmodium berghei [9]): 5.7

CCCCCCCOc1c(OC)cc(NC(C)CCCN)c2nccc(C)c12 (centres undefined)
Delta MST (Mus musculus [19]): 7.9 | Cures/no. of animals (Plasmodium cynomolgi [20]): Toxic | Cures (Mus musculus [1]): 2 | Cures (Plasmodium berghei [2]): 4 | Toxic deaths (Mus musculus [11]): 1 | Cures/no. of animals (Plasmodium cynomolgi [21]): 4 | Cures/no. of animals (Plasmodium cynomolgi [13]): 0 | Cures/no. of animals (Plasmodium cynomolgi [22]): 2 | Cures (Mus musculus [23]): 5 | Toxic deaths (Plasmodium berghei [15]): 5 | Cures (Mus musculus [24]): 3 | Toxic deaths (Mus musculus [18]): 5 | Cures (Mus musculus [25]): 3

CCCCCCCCCCOc1c(OC)cc(NC(C)CCCN)c2nccc(C)c12 (centres undefined)
Cures (Mus musculus [1]): 4 | Cures (Plasmodium berghei [2]): 3 | Cures (Mus musculus [4]): 4 | Delta MST (Mus musculus [5]): 1.8 | Cures/no. of animals (Plasmodium cynomolgi [26]): 0 | Cures (Mus musculus [6]): 4 | Cures/no. of animals (Plasmodium cynomolgi [7]): 0 | Cures (Mus musculus [23]): 2 | Cures (Mus musculus [8]): 5 | Cures/no. of animals (Plasmodium cynomolgi [10]): 1

COc1cc(NC(C)CCCN)c2nccc(C)c2c1OCCCCCCOCc1ccccc1 (centres undefined)
Cures/no. of animals (Plasmodium cynomolgi [27]): 2 | Toxic deaths (Mus musculus [28]): 5 | Cures/no. of animals (Plasmodium cynomolgi [29]): 3 | Cures/no. of animals (Plasmodium cynomolgi [30]): 1 | Cures (Mus musculus [31]): 1 | Toxic deaths (Mus musculus [32]): 2 | Cures (Mus musculus [24]): 4 | Cures (Mus musculus [25]): 2

COc1cc(NC(C)CCCN)c2nccc(C)c2c1OC (centres undefined)
Cures (Plasmodium cynomolgi [33]): 3 | Toxic deaths (Mus musculus [11]): 1 | Cures (Plasmodium cynomolgi [34]): 1 | Cures (Plasmodium cynomolgi [35]): 11 | Delta MST (Mus musculus [14]): 7.1 | Toxic deaths (Plasmodium berghei [15]): 5 | Toxic deaths (Mus musculus [18]): 4 | Delta MST (Mus musculus [36]): 8.9 | Delta MST (Plasmodium berghei [9]): 5.7

CCCCCCOc1c(OC)cc(NC(C)CCCN)c2ncc(C)cc12 (centres undefined)
Cures/no. of animals (Plasmodium cynomolgi [37]): 3 | Cures (Mus musculus [1]): 1 | Cures (Plasmodium berghei [2]): 2 | Cures/no. of animals (Plasmodium cynomolgi [13]): 0 | Delta MST (Mus musculus [38]): 7.6 | Delta MST (Mus musculus [5]): 0.2 | Toxic deaths (Plasmodium berghei [15]): 4 | Cures/no. of animals (Plasmodium cynomolgi [16]): 0 | Toxic deaths (Mus musculus [18]): 3 | Delta MST (Plasmodium berghei [9]): 8.2
